ChEMBL document CHEMBL1212938, “Inhibition of mycobacterial replication by pyrimidines possessing various C-5 functionalities and related 2'-deoxynucleoside analogues using in vitro and in vivo models” (J Med Chem, 2010)
Converted amounts (≈) assume the structure as drawn. The source made the active and inactive calls. The calls are words filed in the database; no cut-off is given here.

How the values were obtained:
[1] = tested on: Mycobacterium tuberculosis; experiment: Antitubercular activity against Mycobacterium tuberculosis H37Ra at 100 ug/ml after 6 days by microplate alamar blue assay; format: functional; details: 144 h
In short: (§1)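 MABA run in 7H9GC medium, with drug diluted from DMSO stocks made at 100× the highest final concentration. Final levels were 100, 50, 10, 5, 2.5 and 1 μg/mL in triplicate, and the experiment was done three times. Inoculum was 2.5 × 10⁵ CFU/mL final. Alamar Blue plus Tween-80 was added once bacteria-only control wells turned pink, from day 6 on, and plates were read visually and by fluorescence after 24 h. Visual MIC is the lowest concentration preventing the blue-to-pink change. Mean percent inhibition was taken relative to bacteria-only and medium-only wells.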

[2] = Cytotoxicity against human HuH7 cells assessed as cell viability at > 200 ug/ml after 2 days by [3H]thymidine incorporation assay; format: cell-based; details: huh-7, 48 h
[3] = tested on: Mycobacterium tuberculosis; experiment: Antitubercular activity against Mycobacterium tuberculosis H37Ra after 6 days by microplate alamar blue assay; format: functional; details: 144 h; in short: as §1
Enterococcus faecalis [4] = experiment: Antibacterial activity against Enterococcus faecalis at 100 ug/ml after 16 to 20 hrs by broth microdilution method; format: functional, organism-based
Listeria monocytogenes [5] = experiment: Antibacterial activity against Listeria monocytogenes at 100 ug/ml after 16 to 20 hrs by broth microdilution method; format: functional, organism-based
[6] = tested on: Mycobacterium tuberculosis; experiment: Antitubercular activity against Mycobacterium tuberculosis H37Ra at 50 ug/ml after 6 days by microplate alamar blue assay; format: functional; details: 144 h; in short: as §1
[7] = tested on: Mycobacterium tuberculosis; experiment: Antitubercular activity against Mycobacterium tuberculosis H37Ra at 1 ug/ml after 6 days by microplate alamar blue assay; format: functional; details: 144 h; in short: as §1
Proteus vulgaris = experiment: Antibacterial activity against Proteus vulgaris at 100 ug/ml after 16 to 20 hrs by broth microdilution method; format: functional, organism-based
Pseudomonas aeruginosa = experiment: Antibacterial activity against Pseudomonas aeruginosa at 100 ug/ml after 16 to 20 hrs by broth microdilution method; format: functional, organism-based
Salmonella typhimurium = experiment: Antibacterial activity against Salmonella Typhimurium at 100 ug/ml after 16 to 20 hrs by broth microdilution method; format: functional, organism-based; details: Salmonella enterica subsp. enterica serovar Typhimurium
Staphylococcus aureus [8] = experiment: Antibacterial activity against Staphylococcus aureus at 100 ug/ml after 16 to 20 hrs by broth microdilution method; format: functional, organism-based
[9] = Cytotoxicity against human HuH7 cells assessed as cell viability at 200 ug/ml after 2 days by XTT assay; format: cell-based; details: huh-7, 48 h
In short: (§2)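 Huh-7 cells seeded at 1 × 10⁵ cells/well and left to attach 6-8 h. Medium then replaced with compound at 200, 100, 50, 10 or 1 μg/mL, with a DMSO control, and incubated 2 days at 37 °C. Viability by XTT, absorbance read at 450-500 nm.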

Escherichia coli = experiment: Antibacterial activity against Escherichia coli at 100 ug/ml after 16 to 20 hrs by broth microdilution method; format: functional, organism-based
[10] = tested on: Staphylococcus epidermidis; experiment: Antibacterial activity against Staphylococcus epidermidis at 100 ug/ml after 16 to 20 hrs by broth microdilution method; format: functional, organism-based
Streptococcus pyogenes [11] = experiment: Antibacterial activity against Streptococcus pyogenes at 100 ug/ml after 16 to 20 hrs by broth microdilution method; format: functional, organism-based
[12] = tested on: Mycobacterium tuberculosis; experiment: Antitubercular activity against Mycobacterium tuberculosis H37Ra at 10 ug/ml after 6 days by microplate alamar blue assay; format: functional; details: 144 h; in short: as §1
Bacillus subtilis = experiment: Antibacterial activity against Bacillus subtilis at 100 ug/ml after 16 to 20 hrs by broth microdilution method; format: functional, organism-based
Streptococcus pneumoniae = experiment: Antibacterial activity against Streptococcus pneumoniae at 100 ug/ml after 16 to 20 hrs by broth microdilution method; format: functional, organism-based
[13] = Cytotoxicity against human HuH7 cells assessed as cell viability after 2 days by XTT assay; format: cell-based, Huh-7; details: for CC50 at 48 h: HuH7 cells; in short: as §2
[14] = tested on: Mycobacterium tuberculosis; experiment: Antitubercular activity against Mycobacterium tuberculosis H37Ra at 5 ug/ml after 6 days by microplate alamar blue assay; format: functional; details: 144 h; in short: as §1
[15] = tested on: Mycobacterium tuberculosis; experiment: Antitubercular activity against Mycobacterium tuberculosis H37Ra infected in BALB/c mouse assessed as reduction of CFU counts in spleen at 50 mg/kg, ip administered 5 days after infection for 25 days measured after 3 days last dose; format: functional, organism-based; design: dose 50 mg/kg
In short: (§3)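 Female BALB/c mice, 5–6 weeks old, were infected iv via the tail vein with about 2.5 × 10⁵ CFU of H37Ra in PBS, 5 per group. From day 5, drug was given ip at 50 mg/kg, 5 days/week, for 25 treatment days, in 10% DMSO–saline or poly(ethylene glycol) methyl ether. Controls received diluent only. Three days after the last dose, lung, liver and spleen homogenates were plated on 7H11 agar at 37 °C for up to 4 weeks. Colony counts were done blinded.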

[16] = tested on: Mycobacterium tuberculosis; experiment: Antitubercular activity against Mycobacterium tuberculosis H37Ra at 2.5 to 5 ug/ml after 6 days by microplate alamar blue assay; format: functional; in short: as §1
[17] = tested on: Mycobacterium tuberculosis; experiment: Antitubercular activity against Mycobacterium tuberculosis H37Ra infected in BALB/c mouse assessed as reduction of CFU counts in liver at 50 mg/kg, ip administered 5 days after infection for 25 days measured after 3 days last dose; format: functional, organism-based; design: dose 50 mg/kg; in short: as §3
[18] = tested on: Mycobacterium tuberculosis; experiment: Antitubercular activity against Mycobacterium tuberculosis H37Ra infected in BALB/c mouse assessed as reduction of CFU counts in lungs at 50 mg/kg, ip administered 5 days after infection for 25 days measured after 3 days last dose; format: functional, organism-based; design: dose 50 mg/kg; in short: as §3
Mus musculus = experiment: Toxicity in Mycobacterium tuberculosis H37Ra infected in BALB/c mouse assessed as adverse effect at 50 mg/kg, ip administered 5 days after infection for 25 days; format: organism-based; design: dose 50 mg/kg, route intraperitoneal; details: in vivo
In short: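 BALB/c mice infected with H37Ra were given 50 mg/kg ip in 10% DMSO–saline from day 5 post-infection, 5 days/week, over 25 treatment days. They were monitored for weight loss and behavioural changes and examined by gross necropsy after euthanasia.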

Streptococcus pyogenes [19] = experiment: Antibacterial activity against Streptococcus pyogenes after 16 to 20 hrs by broth microdilution method; format: functional
In short: (§4)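 Broth microdilution MIC. Exponentially growing bacteria diluted in sterile liquid medium to a final inoculum of 1 × 10⁴ CFU/mL, cultured with serial compound dilutions for 16-20 h. MIC taken as the lowest inhibitory concentration.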

[20] = tested on: Staphylococcus epidermidis; experiment: Antibacterial activity against Staphylococcus epidermidis after 16 to 20 hrs by broth microdilution method; format: functional; in short: as §4
Enterococcus faecalis [21] = experiment: Antibacterial activity against Enterococcus faecalis after 16 to 20 hrs by broth microdilution method; format: functional; in short: as §4
Staphylococcus aureus [22] = experiment: Antibacterial activity against Staphylococcus aureus after 16 to 20 hrs by broth microdilution method; format: functional; in short: as §4
Listeria monocytogenes [23] = experiment: Antibacterial activity against Listeria monocytogenes after 16 to 20 hrs by broth microdilution method; format: functional; in short: as §4

| SMILES | inhibition at 100 µg/mL [1] [%] | Activity [2] | MIC50 [3] [µg/mL] | Activity (Enterococcus faecalis [4]) | Activity (Listeria monocytogenes [5]) | inhibition at 50 µg/mL [6] [%] | inhibition at 1 µg/mL [7] [%] | Activity (Proteus vulgaris) | Activity (Pseudomonas aeruginosa) | Activity (Salmonella typhimurium) | Activity (Staphylococcus aureus [8]) | Activity [9] | Activity (Escherichia coli) | Activity [10] | Activity (Streptococcus pyogenes [11]) | inhibition at 10 µg/mL [12] [%] | Activity (Bacillus subtilis) | Activity (Streptococcus pneumoniae) | CC50 at 48 h [13] [µg/mL] | inhibition at 5 µg/mL [14] [%] | further results |
| --- | --- | --- | --- | --- | --- | --- | --- | --- | --- | --- | --- | --- | --- | --- | --- | --- | --- | --- | --- | --- | --- |
| C(C#Cc1ccccn1)#Cc1ccccn1 | 100 | Non-toxic | < 1 | inactive | inactive | 100 | 80 | inactive | inactive | inactive | inactive | Non-toxic | inactive | inactive | inactive | 100 | inactive | inactive |  |  |  |
| CO[C@H]1/C=C/O[C@@]2(C)Oc3c(C)c(O)c4c(O)c(c(/C=N/N5CCN(C)CC5)c(O)c4c3C2=O)NC(=O)/C(C)=C\C=C\[C@H](C)[C@H](O)[C@@H](C)[C@@H](O)[C@@H](C)[C@H](OC(C)=O)[C@@H]1C [RIFAMPIN] |  |  | < 1 |  |  |  | 100 |  |  |  |  |  |  |  |  |  |  |  |  |  |  |
| CCCCCc1ccc(C#Cc2c[nH]c(=O)[nH]c2=O)cc1 | 90 | Non-toxic | 10 (≈ 35.4 µM) | inactive | inactive | 50 |  | inactive | inactive | inactive | inactive | Non-toxic | inactive | inactive | inactive | 50 | inactive | inactive | > 100 | 0 |  |
| Nc1nc(=O)n([C@H]2C[C@H](O)[C@@H](CO)O2)cc1C#Cc1ccccn1 | 90 | Non-toxic | 2.5 (≈ 7.61 µM) | inactive | inactive | 90 |  | inactive | inactive | inactive | inactive | Non-toxic | inactive | inactive | inactive | 70 | inactive | inactive |  |  | Activity [15]: Active; Activity ([13]; huh-7, 48 h): Non-toxic; inhibition (INH) [16]: 50%; Activity [17]: Active; Activity [18]: Active; Activity (Mus musculus): Non-toxic |
| N[C@@H]1CONC1=O [CYCLOSERINE] |  |  | 5 (≈ 49 µM) |  |  |  |  |  |  |  |  |  |  |  |  | 67 |  |  |  | 50 | Activity [15]: Active; Activity [17]: Active; Activity [18]: Active |
| O=c1[nH]c(=O)n([C@H]2C[C@H](O)[C@@H](CO)O2)cc1C#Cc1ccccn1 | 90 | Non-toxic | 2.5 (≈ 7.59 µM) | inactive | inactive | 78 |  | inactive | inactive | inactive | inactive | Non-toxic | inactive | inactive | inactive | 68 | inactive | inactive |  |  | inhibition (INH) [16]: 50% |
| CCCCCC#Cc1c[nH]c(=O)[nH]c1=O |  |  |  |  |  |  |  | inactive | inactive | inactive |  |  | inactive |  |  |  | inactive | inactive |  |  | MIC90 (Streptococcus pyogenes [19]): 50 µg/mL (≈ 242 µM); MIC90 [20]: 10 µg/mL (≈ 48.5 µM); MIC90 (Enterococcus faecalis [21]): 50 µg/mL (≈ 242 µM); MIC90 (Staphylococcus aureus [22]): 50 µg/mL (≈ 242 µM); MIC90 (Listeria monocytogenes [23]): 50 µg/mL (≈ 242 µM) |
| O=c1[nH]cc(C#Cc2ccccn2)c(=O)[nH]1 | 90 | Non-toxic | 5 (≈ 23.5 µM) | inactive | inactive | 70 |  | inactive | inactive | inactive | inactive | Non-toxic | inactive | inactive | inactive | 60 | inactive | inactive | > 100 | 50 | Activity [15]: Active; Activity [17]: Active; Activity [18]: Active; Activity (Mus musculus): Non-toxic |
| CCCc1ccc(C#Cc2c[nH]c(=O)[nH]c2=O)cc1 | 90 | Non-toxic | < 10 | inactive | inactive | 55 |  | inactive | inactive | inactive | inactive | Non-toxic | inactive | inactive | inactive | 55 | inactive | inactive | > 100 | 0 |  |
| NNC(=O)c1ccncc1 [ISONIAZID] |  |  | < 1 |  |  |  | 100 |  |  |  |  |  |  |  |  |  |  |  |  |  |  |
